Measured values as given in paper PMC3646928 (Peptides, 2013).

Experiments:
[1] = system: protein-free HJ DNA; test: Non-competitive HJ band shift; format: binding
[2] = system: E. coli MG1655 cells; test: Bacterial TUNEL assay; format: cell-based; settings: highest concentration tested, 1.5 hours
How it was run: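 E. coli MG1655 grown as for MIC testing: overnight culture diluted 1:100 in Mueller Hinton broth, grown to OD600 0.08–0.1, then exposed to peptide for 1.5 h. Cells pelleted and resuspended in 1× PBS. TdT labels 3′-OH ends with fluorescein-dUTP; TOTO-3 counterstains DNA. Flow cytometry (488 nm FITC, 633 nm APC; 50,000 events). TUNEL-positive expressed as fraction of TOTO-3-positive cells, normalized to DMSO-treated cells.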

Substance | shift of protein-free HJ DNA in EMSA (specific shift) [1] | TUNEL-positive cells [2]
KWWRGGRWWK | caused a change in the mobility of protein-free HJ DNA similar to shifts seen with (WRWYCR)2 | –
WRWYCR | – | 75.6 ± 2.2%
WRWYGGYWRW | Neither WRWYGGYWRW nor WYCRGGRCYW caused specific shifts at low peptide concentrations | –
WYCRGGRCYW | Neither WRWYGGYWRW nor WYCRGGRCYW caused specific shifts at low peptide concentrations | –
